# IMP-1 inh: inhibitors of Pseudomonas aeruginosa IMP-1 metallo-beta-lactamase. purified IMP-1, nitrocefin hydrolysis, epi-absorbance fluorescence. inhibition, % at 5.6 µM. actives 0.45% (n = 290,000). AID 1556;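 active = inhibition above the mean plus 3 SD of all compounds in the same screening run, cut at about 4.5% in these data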
#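 Material – recombinant IMP-1 enzyme, purified · Amount – IMP-1 0.2 nM before substrate addition · Medium – HEPES buffer pH 7.1 with ZnSO4 and Brij 35 · Timing – 25 °C, 15 min preincubation, 25 min reaction · Measured by – plate fluorescence quenching by hydrolysis product, ex 480/em 530 nm · Read-out – percent enzyme inhibition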
# core dimer inh: HCV core protein dimerization inhibition | inhibition, % at 5 µM | AID 1899 | TR-FRET GST/Flag-core106 dimerization, 1536-well | actives 0.33% (n = 300,000);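 active = inhibition above the mean of all tested compounds plus 3 SD, set per screening campaign, cut at about 45% in these data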
#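 test system = GST/Flag-tagged HCV core106 proteins | probe or stimulus = Eu donor and XL665 acceptor anti-tag antibodies | times = compound-protein-antibody incubation 4 h at 22.5 °C | signal = TR-FRET, excitation 340 nm, emission 617 and 671 nm | measure = percent inhibition of core106 dimerization signal | controls = wells lacking GST-core106 and wells with excess unlabelled core106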
# DNA FID counter: displaces DNA intercalator in HCV helicase counter-screen | actives 0.17% (n = 290,000) | DNA fluorescent intercalator displacement, fluorescence | inhibition, % at 7.9 µM; in the data active = inhibition above about 37%;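 note: higher means more ethidium bromide displaced from hairpin DNA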
# VIM-2 inhibitor: blocks Pseudomonas aeruginosa VIM-2 metallo-beta-lactamase; purified VIM-2, nitrocefin hydrolysis, epi-absorbance fluorescence; actives 0.89% (n = 290,000); inhibition, % at 5.6 µM;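 active = inhibition above the mean of all tested compounds plus 3 SD, cutoff set per screening run, cut at about 7.5% in these data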;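 note: red hydrolysis product quenches plate fluorescence so inhibitors raise well fluorescence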
# Numbers stand for hits; i = inactive; nt = no result given. Sampled rows, rich in hits. Any-hit rate of the full collection: about 1.6%.
SMILES,IMP-1 inh,core dimer inh,DNA FID counter,VIM-2 inhibitor
COCCn1c(=N)c(C(=O)NCCc2ccc(OC)cc2)cc2c(=O)n3cccc(C)c3nc21,i,i,i,i
CCCc1nnc(N2C(=O)c3cccc4cccc(c34)C2=O)s1,i,i,i,8.7
CCc1ccc(NC(=O)NCCN2CCc3ccccc3C2)cc1,i,i,i,i
CCOC(=O)/C=c1\s/c(=C\c2ccc3c(c2)OCCO3)c(=O)n1CC(=O)NCC1CCCO1 (configuration not stated),4.7,i,i,i
CCOC(=O)c1c(NC(=O)c2ccc(S(=O)(=O)N3CCOCC3)cc2)sc2c1CCN(C)C2,i,i,i,8.6
Cc1c(C)c2c(OCC(=O)NCC(C)C)cc3c(c2oc1=O)CCC(C)(C)O3,i,nt,i,i
O=C1CCCCC1Sc1nnc(Cc2cccs2)n1CCc1ccccc1 (configuration not stated),i,51.3,i,i
Cc1nn(C)c(C)c1S(=O)(=O)N(CC(=O)NCCCN1CC(C)CC(C)C1)c1ccc(C(C)C)cc1 (configuration not stated),i,i,40,i
C[C@@]12C(=O)N(CCO)CC(=O)N1[C@H](/C=C/c1ccccc1)[C@@H]1C(=O)N(c3ccccc3)C(=O)[C@@H]12,i,i,i,i
CCOC(=O)C1CCCN(C(=O)c2cc(Cl)ccc2NC(=O)C2=C(C)OCCS2)C1 (configuration not stated),i,i,i,i
C#CCOCCOCCOCCNc1nc(N2CCN(C(=O)[C@H](CCC(=O)O)n3cc(C(N)Cc4ccc(O)cc4)nn3)CC2)nc(N2CCN(C(=O)[C@H](CCC(=O)O)n3cc(C(N)[C@H](C)CC)nn3)CC2)n1 (some centres not stated),5.2,i,i,i
CCCn1nnnc1-c1cc(Cl)cc(Cl)c1,i,i,i,i
CN1CCN(C(=O)c2cc(-c3ccco3)on2)CC1,i,i,i,i
CC(C)CCNC(=O)NC(=O)COc1ccccc1C#N,5.4,i,i,i
O=[N+]([O-])c1ccc(/C=C/C2=NN(c3ccccc3)C(c3ccco3)C2)o1 (configuration not stated),5.5,nt,i,i
CCOC(=O)N1CCN(C(=O)c2ccc3c(c2)NC(=O)/C(=C/c2ccccc2)S3)CC1,i,i,i,i
Cc1ccccc1-n1c(-c2csc3ccccc23)n[nH]c1=S,i,i,i,i
Cc1ccc(S(=O)(=O)N(C)C)cc1NC(=O)COC(=O)/C=C/c1ccc2ccccc2n1,nt,i,nt,nt
Cc1ccccc1NC(=O)c1c(C)[nH]c(=S)c(C#N)c1-c1ccco1,17,i,i,i
CC(Oc1cc2oc(=O)c3c(c2cc1Cl)CCC3)C(=O)NCc1cccnc1 (configuration not stated),i,i,i,10.7
O=C(Nc1ccc2c(c1)CN(Cc1ccc(CO)o1)CC2)c1ccc(C(F)(F)F)cc1,i,58,i,i
CC1(C)OC(=O)C(=Cc2ccc(-c3ccc(S(N)(=O)=O)cc3)o2)C(=O)O1,34,i,i,i
COCCn1c(SC2CCCCC2=O)nnc1-c1ccncc1 (configuration not stated),i,i,i,i
COCCCNc1nc(N)c([N+](=O)[O-])c(Nc2cc(OC)ccc2OC)n1,i,i,i,i
Cc1ccc(CC2C(=O)N(c3cc(Cl)ccn3)C(=O)C2C)cc1 (configuration not stated),13.4,i,i,i
SMILES,IMP-1 inh,core dimer inh,DNA FID counter,VIM-2 inhibitor
CCOc1ccc(NC(=O)c2c(N)n(C)c(=O)[nH]c2=O)cc1,nt,i,nt,nt
O=C1[C@@H]2CSCN2C(=O)CN1Cc1cccc(C(F)(F)F)c1,i,i,i,i
CCN1CCCC1CNC(=O)c1cc(N)ccc1OC (configuration not stated),nt,i,nt,nt
COc1ccc(N/N=C(\C=N\O)C(=O)c2ccc(OC)cc2)cc1,i,i,i,i
CC1(C)Cc2c(C#N)c(N3CCN(C(=O)c4ccccc4)CC3)nc(-c3ccco3)c2CS1,i,87,i,i
COc1cc(NC(=O)c2cc3c(Cl)nc4ccccc4c3s2)cc(OC)c1OC,i,i,i,i
Cn1c(=O)c2sccc2n2c(CCCC(=O)NCc3cccnc3)nnc12,i,i,i,11
Cc1nnc(NC(=O)c2ccccc2NC(=O)c2ccccc2)s1,i,i,i,i
CN(C)c1ccc(C2N(C(=O)N3CCOCC3)CCN2S(=O)(=O)c2ccccc2)cc1 (configuration not stated),i,i,i,i
Cc1nc2ccccc2c2oc(C(=O)N3CC(C)CC(C)C3)cc12 (configuration not stated),i,i,i,9.8
COc1ccc(-c2n[nH]c(=S)n2Cc2ccccc2)cc1OC,i,i,i,7.8
O=C1CCCC(O)=C1C=Nc1cccc(C(F)(F)F)c1,i,i,i,i

# Assay outcomes (PubChem BioAssay)
